Sampled rows, rich in hits. Any-hit rate of the full collection: about 3.6%.
PAFAH1B2 inh – inhibitors of human PAFAH1B2; P68402; recombinant PAFAH1B2, FP-rhodamine activity probe, fluorescence polarization; inhibition, % at 3.39 µM; 340,000 compounds, 1.2% hits; AID 492953;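 active means inhibition above the mean of all tested compounds plus 3 SD, cut at about 24% in these data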;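 further: 0% = enzyme with DMSO and 100% = wells lacking PAFAH1B2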
Target sequence (P68402 whole entry, looked up): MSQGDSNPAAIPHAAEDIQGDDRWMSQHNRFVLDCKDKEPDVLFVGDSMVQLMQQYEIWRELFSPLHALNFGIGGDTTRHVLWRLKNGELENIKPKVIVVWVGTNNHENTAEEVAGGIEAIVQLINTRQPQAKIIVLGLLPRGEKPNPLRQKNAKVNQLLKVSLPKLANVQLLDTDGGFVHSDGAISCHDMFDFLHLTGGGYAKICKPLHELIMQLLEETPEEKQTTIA
PAFAH2 inh – PAFAH2 (human) inhibition; 340,000 compounds, 0.99% hits; inhibition, % at 3.39 µM; Q99487; recombinant PAFAH2, FP-rhodamine activity probe, fluorescence polarization;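 active means inhibition above the mean over all tested compounds plus 3 SD, cut at about 30% in these data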;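 further: inhibitors block probe labeling of enzyme so polarization drops; 0% = enzyme with DMSO and 100% = wells lacking PAFAH2 protein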
pPAFAH FP inh – pPAFAH (human) enzyme inhibition; recombinant pPAFAH, FP-rhodamine probe fluorescence polarization; inhibition, % at 3.39 µM; AID 463082; 330,000 compounds, 1.5% hits;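 active means inhibition above the mean inhibition across the screen plus 3 SD, cut at about 25% in these data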;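 further: inhibitors block binding of the rhodamine activity-based probe so polarization drops; 0% = enzyme with DMSO and 100% = wells lacking pPAFAH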
VIM-2 inhibitor – blocks Pseudomonas aeruginosa VIM-2 metallo-beta-lactamase. AID 1527. purified VIM-2, nitrocefin hydrolysis, epi-absorbance fluorescence. inhibition, % at 5.6 µM. 290,000 compounds, 0.89% hits;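 active means inhibition above the mean of all tested compounds plus 3 SD, cutoff set per screening run, cut at about 7.5% in these data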;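 further: red hydrolysis product quenches plate fluorescence so inhibitors raise well fluorescence; 0% = enzyme with DMSO and 100% = DMSO without enzyme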
PAFAH1B3 FP inh – PAFAH1B3 (human) inhibition; Q15102; recombinant PAFAH1B3, FP-rhodamine probe, fluorescence polarization; inhibition, % at 3.39 µM; 340,000 compounds, 0.28% hits; AID 492972;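 active means inhibition above the screen-wide average of all tested compounds plus 3 SD, cut at about 25% in these data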;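 further: 0% = enzyme with DMSO only and 100% = wells lacking PAFAH1B3 protein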
Target sequence (Q15102 whole entry, looked up): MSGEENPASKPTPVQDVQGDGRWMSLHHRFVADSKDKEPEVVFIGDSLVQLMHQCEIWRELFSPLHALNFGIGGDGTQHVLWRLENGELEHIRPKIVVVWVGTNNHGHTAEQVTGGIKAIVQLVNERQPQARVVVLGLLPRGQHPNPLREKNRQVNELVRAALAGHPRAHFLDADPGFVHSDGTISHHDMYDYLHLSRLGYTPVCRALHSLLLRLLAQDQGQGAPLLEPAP
IMP-1 inh – blocks Pseudomonas aeruginosa IMP-1 metallo-beta-lactamase; purified IMP-1, nitrocefin hydrolysis, epi-absorbance fluorescence; inhibition, % at 5.6 µM; 290,000 compounds, 0.45% hits; AID 1556;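 active means inhibition above the mean plus 3 SD of all compounds in the same screening run, cut at about 4.5% in these data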;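 further: 0% = IMP-1 with DMSO and 100% = DMSO wells lacking enzyme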
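System: Purified IMP-1 | Read-out basis: Percent enzyme inhibition | Controls: IMP-1 with DMSO as 0%, enzyme-free DMSO as 100% | Replicates: One well per compound | Doses: 5.6 µM nominal single concentration | Detection: Epi-absorbance fluorescence, 480 nm excitation, 530 nm emission | Incubation: 25 °C, 15 min preincubation, 25 min reaction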
pPAFAH confirm – pPAFAH (human) inhibition, confirmed | shares compounds with pPAFAH FP inh | recombinant pPAFAH, FP-Rh probe fluorescence polarization | inhibition, % at 3.39 µM | 2,300 compounds, 72% hits | AID 463230;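 active means mean inhibition of the triplicate above the hit cutoff set for the earlier primary screen, cut at about 25% in these data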;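 further: 0% = enzyme with DMSO and 100% = wells lacking pPAFAH enzyme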
* = called active by the depositor; / = not tested or not shown.

SMILES | PAFAH1B2 inh | PAFAH2 inh | pPAFAH FP inh | VIM-2 inhibitor | PAFAH1B3 FP inh | IMP-1 inh | pPAFAH confirm
CCCCCCCCCCCCCCCC[n+]1cccc2ccccc21 | -8 | -3 | 57* | 0 | -1 | -3 | 33*
CCOc1cccc(=O)c2c(C)n(-c3ccc(C(=O)O)cc3)c(C)c12 | 3 | 8 | 38* | 5 | 6 | -1 | 21
COC(=O)C(=Cc1ccc(-c2ccsc2C(=O)OC)o1)C(=O)OC | 2 | 10 | 0 | -2 | 5 | -1 | /
O=C(N/N=C/c1cc([N+](=O)[O-])ccc1O)c1cccc2cc[nH]c12 | -3 | 24 | 61* | -4 | -9 | -5 | 52*
Cc1cnc(C(=O)Nc2ccccc2C(=O)N2CCOCC2)cn1 | 7 | -3 | 37* | -3 | 9 | -1 | 4
Cc1cc(NC(=O)Cc2cccs2)no1 | 2 | 35* | 54* | -3 | 10 | 6.8* | 12
COc1ccc(Cl)cc1C(=O)NNC(=O)c1[nH]c(C)c(C(C)=O)c1C | -2 | 5 | 54* | / | 10 | / | 7
CC1=NN(c2ccccc2)C(=O)/C1=C/c1c(O)n(-c2ccc(F)c(Cl)c2)[nH]c1=O | / | / | 75* | -3 | / | -3 | 47*
CCOc1ccc(N(CC(=O)N/N=C/c2ccccn2)S(=O)(=O)c2ccc(Cl)cc2)cc1 | 4 | 2 | / | -7 | 15 | -4 | /
O=C1CC(N(O)c2ccccc2)C(=O)N1c1ccc(Cl)c(Cl)c1 (configuration not stated) | -3 | 1 | 49* | -2 | 4 | -3 | 5
CC(C)C(C)NC(=O)COC(=O)C1CCN(S(=O)(=O)c2ccc3c(c2)OCCO3)CC1 (configuration not stated) | 4 | 9 | 38* | / | 0 | / | 11
Nc1ncc(Br)cc1S(=O)(=O)NCCC(=O)Nc1cccc(Cl)c1 | 4 | 1 | -4 | -4 | 3 | -3 | /
CC1CCCCN1C(=O)CSc1nnc(-c2cccnc2)o1 (configuration not stated) | 2 | -1 | 1 | -1 | -1 | -2 | /
O=c1cc(-c2ccccc2)nc2c(-c3ccccc3)c(C(F)(F)F)[nH]n12 | / | / | 45* | -3 | / | -2 | 54*
CN(C)C(CNC(=O)CSc1nc2sc3c(c2c(=O)n1C)CCCC3)c1ccccc1 (configuration not stated) | -4 | 1 | -4 | / | -1 | / | /
CC1=CC(=O)C(C(C)=Nc2cccc(Cl)c2)C(=O)O1 (configuration not stated) | 4 | 3 | / | / | 12 | / | /
CN(C(=S)Nc1ccc(SC(F)F)cc1)c1ccc(O)cc1 | 8 | 4 | 51* | -2 | 3 | -3 | 2
COc1cc(C(=O)NCCCN2CCCC2=O)cc(Br)c1OCc1ccccc1 | -1 | -11 | 79* | / | -7 | / | 9
O=C(COC(=O)c1cc2c(s1)CCC2)Nc1ccc(F)cc1 | -1 | 87* | 44* | -2 | 10 | -1 | 38*
COCCNC(=S)N/N=C(\C)c1ccc(O)cc1 | 1 | -4 | 5 | -6 | 4 | -3 | /
O=C(NNC(=O)c1cc2ccccc2cc1O)Nc1ccccc1F | 3 | 2 | 65* | -2 | 14 | -4 | 37*
COc1cc2c(ccc3cc(OC)c(OC)c(O)c32)cc1O | 13 | 15 | 39* | / | 23 | / | 22
Cc1cc(=O)oc2c3c(cc(OCC(=O)N4CCC(C(=O)O)CC4)c12)OC(C)(C)CC3 | 4 | 9 | 17 | 0 | 5 | -4 | /
S=c1[nH]nc(-c2ccc(Cl)cc2)n1/N=C/C=C/c1ccco1 | / | / | 39* | -3 | / | -3 | 13
COc1ccccc1OCCSc1nc(C)c(Cc2ccccc2)c(=O)[nH]1 | / | / | 0 | -3 | / | -1 | /
SMILES | PAFAH1B2 inh | PAFAH2 inh | pPAFAH FP inh | VIM-2 inhibitor | PAFAH1B3 FP inh | IMP-1 inh | pPAFAH confirm
O=C1NC[C@H](c2ccccc2)OC(=O)[C@@H](Cc2ccc(F)cc2)C/C=C\C[C@H]1CC(=O)N(CCO)Cc1ccccc1 | 16 | 3 | 0 | / | 11 | / | /
O=C(OCC(=O)N1CCOCC1)c1ccc2c(c1)OCCO2 | -2 | 3 | 0 | -2 | 2 | -3 | /
O=C1CC(c2ccco2)Sc2ccccc2N1 (configuration not stated) | -2 | 3 | -5 | 1 | 6 | 2 | /
Cc1ccc(NC(=O)CN2C(=O)N/C(=C/c3cccn3-c3ccc(C(=O)O)cc3)C2=O)cc1 | 10 | 53* | 71* | 1 | 24 | -2 | 41*
COc1ccc(NC(=O)CN(C)C(=O)c2cccc(S(=O)(=O)N3CC4(C)CC3CC(C)(C)C4)c2)cc1 (configuration not stated) | 5 | -3 | 4 | / | 0 | / | /
O=C1CC(N2CCN(S(=O)(=O)c3ccccc3F)CC2)C(=O)N1c1ccccc1F (configuration not stated) | 2 | 2 | / | / | 13 | / | /
CCCCCC(=O)Nc1nc(C)c(-c2csc(Nc3cc(OC)ccc3OC)n2)s1 | 9 | 8 | 40* | -1 | 15 | -2 | 29*
COc1cc2c(cc1OC)C(c1ccccc1C)CC(=O)N2 (configuration not stated) | 3 | 1 | 67* | 1 | 6 | -3 | 3
COc1ccc(CCn2nc(C)c([N+](=O)[O-])c2C)cc1 | 4 | 0 | 4 | 0 | 6 | -2 | /
CC1CCCC(NC(=O)COC(=O)c2ccccc2Sc2ccccc2C#N)C1C (configuration not stated) | 1 | 27 | 2 | -2 | 1 | -1 | /
CN(c1ccc(OCC(=O)NC2CCC(O)CC2)cc1)S(=O)(=O)c1ccc(Cl)cc1 (configuration not stated) | 5 | -4 | 37* | / | 10 | / | -2
O=C1CCCC2=C1C(c1ccc(O)c(O)c1)Nc1ccc3ccccc3c12 (configuration not stated) | 6 | 5 | 36* | / | 3 | / | 31*
Cc1ccc(S(=O)(=O)N2[C@@H](c3ccc(C(C)(C)C)cc3)C(C(=O)O)=CC[C@H]2c2ccc3c(c2)OCO3)cc1 | 92* | 10 | 58* | / | 4 | / | 17
COc1cc(-c2oc3cc(O)cc(O)c3c(=O)c2O[C@@H]2O[C@H](COC3O[C@@H](C)[C@H](O)[C@@H](O)[C@H]3O)[C@@H](O)[C@H](O)[C@H]2O)ccc1O (some centres not stated) | 4 | -8 | -4 | / | 6 | / | /
Cn1c(=N)n(CC(=O)c2ccc(Br)cc2)c2ccccc21 | 2 | 1 | 35* | / | -6 | / | 6
C/C(=N/NC(=O)c1cc(-c2ccccc2)nc2c(Cl)cccc12)c1cccnc1 | -1 | -2 | / | -4 | 8 | -3 | /
O=S1(=O)N=C(N/N=C/c2ccccn2)c2ccccc21 | 1 | 2 | 76* | -5 | 16 | -2 | 2
